In brackets after ≈: the same amount, converted by molar mass. Activity calls are given as the source filed them. No cut-off for these calls is given here.
What was measured:
Vero = assay: Cytotoxicity against african green monkey Vero cells after 72 hrs by MTT proliferation assay; type: cell-based; details: Chlorocebus sabaeus
Method in brief: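 IC50 is taken as the concentration that lowers Vero kidney cell viability by 50%.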

Streptococcus pyogenes = assay: Antibacterial activity against Streptococcus pyogenes ATCC 700294 by micro-broth dilution method; type: functional
[1] = Selectivity index, ratio of IC50 for african green monkey Vero cells to MIC for methicillin- sensitive Staphylococcus aureus 8325 ATCC 35556; type: functional
Method in brief: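 Selectivity index is calculated as the Vero cell cytotoxic IC50 divided by the MIC against the wild-type, drug-sensitive, methicillin-sensitive S. aureus 8325 (ATCC 35556).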

Enterococcus faecalis = assay: Antibacterial activity against Enterococcus faecalis ATCC 33186 by microbroth dilution method; type: functional
Pseudomonas aeruginosa = assay: Antibacterial activity against Pseudomonas aeruginosa by micro-broth dilution method; type: functional
Escherichia coli = assay: Antibacterial activity against Escherichia coli by micro-broth dilution method; type: functional
Staphylococcus aureus [2] = assay: Antibacterial activity against methicillin-resistant Staphylococcus aureus ATCC 33591 by micro-broth dilution method; type: functional
Staphylococcus aureus [3] = assay: Antibacterial activity against methicillin-sensitive Staphylococcus aureus 8325 ATCC 35556 by micro-broth dilution method; type: functional
Bacillus anthracis = assay: Antibacterial activity against Bacillus anthracis Sterne 34F2 by micro-broth dilution method; type: functional
Cutibacterium acnes = assay: Antibacterial activity against Propionibacterium acnes ATCC 6919 by micro-broth dilution method; type: functional
Bacillus subtilis = assay: Antibacterial activity against Bacillus subtilis ATCC 23857 by microbroth dilution method; type: functional
[4] = tested on: Mycobacterium tuberculosis; assay: Antimycobacterial activity against Mycobacterium tuberculosis H37Rv after 7 days by micro-broth dilution method; type: functional; details: for MIC: 168 h
Streptococcus pneumoniae = assay: Antibacterial activity against Streptococcus pneumoniae DAW30 by micro-broth dilution method; type: functional

| SMILES | IC50 (Vero) [µg/mL] | MIC (Streptococcus pyogenes) [µg/mL] | Ratio [1] | MIC (Enterococcus faecalis) [µg/mL] | MIC (Pseudomonas aeruginosa) [µg/mL] | MIC (Escherichia coli) [µg/mL] | MIC (Staphylococcus aureus [2]) [µg/mL] | MIC (Staphylococcus aureus [3]) [µg/mL] | MIC (Bacillus anthracis) [µg/mL] | MIC (Cutibacterium acnes) [µg/mL] | MIC (Bacillus subtilis) [µg/mL] | MIC [4] [µg/mL] | MIC (Streptococcus pneumoniae) [µg/mL] | other results |
| --- | --- | --- | --- | --- | --- | --- | --- | --- | --- | --- | --- | --- | --- | --- |
| CC(C)=CCCC(C)CCN1C(=O)/C(=C(/C)O)C(=O)[C@@H]1CC(C)C (some centres not stated) | 7.3 (≈ 21.8 µM) | 25 (≈ 74.5 µM) | 18.3 | 0.8 (≈ 2.38 µM) | > 200 | > 200 | 0.8 (≈ 2.38 µM) | 0.4 (≈ 1.19 µM) | 0.4 (≈ 1.19 µM) | 0.4 (≈ 1.19 µM) | 0.8 (≈ 2.38 µM) | 200 (≈ 596 µM) | 3.25 (≈ 9.69 µM) |  |
| C/C(O)=C1\C(=O)[C@H](CC(C)C)N(CC2=CCC3CC2C3(C)C)C1=O (some centres not stated) | 35.4 (≈ 107 µM) | 25 (≈ 75.4 µM) | 22.1 | 1.6 (≈ 4.83 µM) | > 200 | > 200 | 1.6 (≈ 4.83 µM) | 1.6 (≈ 4.83 µM) | 0.8 (≈ 2.41 µM) | 0.8 (≈ 2.41 µM) | 1.6 (≈ 4.83 µM) | 100 (≈ 302 µM) | 50 (≈ 151 µM) |  |
| COc1cccc(CN2C(=O)C(C#N)=C(O)[C@@H]2CC(C)C)c1 |  |  |  |  | > 200 | > 200 |  |  |  |  |  |  |  | Activity (Streptococcus pyogenes): inactive; Activity (Enterococcus faecalis): inactive; Activity (Staphylococcus aureus [2]): inactive; Activity (Staphylococcus aureus [3]): inactive; Activity (Bacillus anthracis): inactive; Activity (Cutibacterium acnes): inactive; Activity (Bacillus subtilis): inactive; Activity [4]: inactive; Activity (Streptococcus pneumoniae): inactive |
| CCC(C)[C@H]1C(=O)/C(=C(\C)O)C(=O)N1Cc1ccccc1 (some centres not stated) | 26.3 (≈ 91.5 µM) | > 200 | 4.2 | 6.25 (≈ 21.7 µM) | > 200 | > 200 | 6.25 (≈ 21.7 µM) | 6.25 (≈ 21.7 µM) | 3.12 (≈ 10.9 µM) | 6.25 (≈ 21.7 µM) | 25 (≈ 87 µM) | 50 (≈ 174 µM) | 50 (≈ 174 µM) |  |
| CCCCCCCCCCN1C(=O)/C(=C(/C)O)C(=O)[C@H]1CC(C)C | 6.3 (≈ 18.7 µM) | 50 (≈ 148 µM) | 15.8 | 1.6 (≈ 4.74 µM) | > 200 | > 200 | 0.8 (≈ 2.37 µM) | 0.4 (≈ 1.19 µM) | 0.8 (≈ 2.37 µM) | 0.8 (≈ 2.37 µM) | 0.8 (≈ 2.37 µM) | 25 (≈ 74.1 µM) | 6.25 (≈ 18.5 µM) |  |
| CC(C)C[C@H]1C(O)=C(C#N)C(=O)N1Cc1ccc(F)cc1 |  |  |  |  | > 200 | > 200 |  |  |  |  |  |  |  | Activity (Streptococcus pyogenes): inactive; Activity (Enterococcus faecalis): inactive; Activity (Staphylococcus aureus [2]): inactive; Activity (Staphylococcus aureus [3]): inactive; Activity (Bacillus anthracis): inactive; Activity (Cutibacterium acnes): inactive; Activity (Bacillus subtilis): inactive; Activity [4]: inactive; Activity (Streptococcus pneumoniae): inactive |
| N#CC1=C(O)[C@H](Cc2ccccc2)N(Cc2ccccc2)C1=O |  |  |  |  | > 200 | > 200 |  |  |  |  |  |  |  | Activity (Streptococcus pyogenes): inactive; Activity (Enterococcus faecalis): inactive; Activity (Staphylococcus aureus [2]): inactive; Activity (Staphylococcus aureus [3]): inactive; Activity (Bacillus anthracis): inactive; Activity (Cutibacterium acnes): inactive; Activity (Bacillus subtilis): inactive; Activity [4]: inactive; Activity (Streptococcus pneumoniae): inactive |
| N#CC1=C(O)[C@@H](Cc2ccccc2)N(Cc2ccccc2)C1=O |  |  |  |  | > 200 | > 200 |  |  |  |  |  |  |  | Activity (Streptococcus pyogenes): inactive; Activity (Enterococcus faecalis): inactive; Activity (Staphylococcus aureus [2]): inactive; Activity (Staphylococcus aureus [3]): inactive; Activity (Bacillus anthracis): inactive; Activity (Cutibacterium acnes): inactive; Activity (Bacillus subtilis): inactive; Activity [4]: inactive; Activity (Streptococcus pneumoniae): inactive |
| CCCCCCCCCCN1C(=O)C(C#N)=C(O)[C@@H]1CC(C)C |  |  |  |  | > 200 | > 200 |  |  |  |  |  | 3.12 (≈ 9.74 µM) |  |  |
| CCCCCCCCCCN1C(=O)/C(=C(/C)O)C(=O)[C@@H]1CC(C)C | 14.7 (≈ 43.6 µM) | 50 (≈ 148 µM) | 36.8 | 1.6 (≈ 4.74 µM) | > 200 | > 200 | 0.8 (≈ 2.37 µM) | 0.4 (≈ 1.19 µM) | 0.8 (≈ 2.37 µM) | 0.8 (≈ 2.37 µM) | 0.8 (≈ 2.37 µM) | 12.5 (≈ 37 µM) | 6.25 (≈ 18.5 µM) |  |
| C/C(O)=C1\C(=O)[C@@H](Cc2ccccc2)N(Cc2ccccc2)C1=O | 80.6 (≈ 251 µM) | 200 (≈ 622 µM) | 3.2 | 100 (≈ 311 µM) | > 200 | > 200 | 25 (≈ 77.8 µM) | 25 (≈ 77.8 µM) | 25 (≈ 77.8 µM) | 25 (≈ 77.8 µM) | 25 (≈ 77.8 µM) | > 200 | 50 (≈ 156 µM) |  |
| C/C(O)=C1\C(=O)[C@H](CC(C)C)N(Cc2ccc(-c3ccccc3)cc2)C1=O | 19.7 (≈ 54.2 µM) | 25 (≈ 68.8 µM) | 98.5 | 0.8 (≈ 2.2 µM) | > 200 | > 200 | 0.8 (≈ 2.2 µM) | 0.2 (≈ 0.55 µM) | 0.4 (≈ 1.1 µM) | 0.2 (≈ 0.55 µM) | 0.4 (≈ 1.1 µM) | 50 (≈ 138 µM) | 12.5 (≈ 34.4 µM) |  |
| CCN1C(=O)/C(=C(/C)O)C(=O)[C@@H]1Cc1ccccc1 |  | > 200 |  | > 200 | > 200 | > 200 | > 200 | 200 (≈ 771 µM) | 50 (≈ 193 µM) | 100 (≈ 386 µM) | > 200 | > 200 | > 200 |  |
| CCC(C)[C@H]1C(O)=C(C#N)C(=O)N1Cc1ccccc1 (some centres not stated) |  |  |  |  | > 200 | > 200 |  |  |  |  |  |  |  | Activity (Streptococcus pyogenes): inactive; Activity (Enterococcus faecalis): inactive; Activity (Staphylococcus aureus [2]): inactive; Activity (Staphylococcus aureus [3]): inactive; Activity (Bacillus anthracis): inactive; Activity (Cutibacterium acnes): inactive; Activity (Bacillus subtilis): inactive; Activity [4]: inactive; Activity (Streptococcus pneumoniae): inactive |
| CCCCCCCCCCN1C(=O)/C(=C(/C)O)C(=O)[C@@H]1Cc1ccccc1 | 21.1 (≈ 56.8 µM) | 50 (≈ 135 µM) | 105.5 | 0.8 (≈ 2.15 µM) | > 200 | > 200 | 0.8 (≈ 2.15 µM) | 0.2 (≈ 0.538 µM) | 0.2 (≈ 0.538 µM) | 0.4 (≈ 1.08 µM) | 0.4 (≈ 1.08 µM) | 50 (≈ 135 µM) | 12.5 (≈ 33.6 µM) |  |
| C/C(O)=C1\C(=O)[C@H](CC(C)C)N(Cc2ccc(F)cc2)C1=O | 27.8 (≈ 91 µM) | 100 (≈ 327 µM) | 2.2 | 50 (≈ 164 µM) | > 200 | > 200 | 25 (≈ 81.9 µM) | 12.5 (≈ 40.9 µM) | 12.5 (≈ 40.9 µM) | 6.25 (≈ 20.5 µM) | 25 (≈ 81.9 µM) | 100 (≈ 327 µM) | 50 (≈ 164 µM) |  |
| CCCCCCCCCCN1C(=O)/C(=C(/C)O)C(=O)[C@@H]1C(C)C | 7 (≈ 21.6 µM) | 25 (≈ 77.3 µM) | 8.8 | 0.8 (≈ 2.47 µM) | > 200 | > 200 | 0.8 (≈ 2.47 µM) | 0.8 (≈ 2.47 µM) | 0.8 (≈ 2.47 µM) | 0.4 (≈ 1.24 µM) | 0.4 (≈ 1.24 µM) | 12.5 (≈ 38.6 µM) | 6.25 (≈ 19.3 µM) |  |
| C/C(O)=C1\C(=O)[C@@H](CC(C)C)N(Cc2ccc(F)cc2)C1=O | 35.3 (≈ 116 µM) | 100 (≈ 327 µM) | 2.8 | 50 (≈ 164 µM) | > 200 | > 200 | 12.5 (≈ 40.9 µM) | 12.5 (≈ 40.9 µM) | 12.5 (≈ 40.9 µM) | 12.5 (≈ 40.9 µM) | 12.5 (≈ 40.9 µM) | 100 (≈ 327 µM) | 25 (≈ 81.9 µM) |  |
| CCCCN1C(=O)/C(=C(/C)O)C(=O)[C@@H]1CC(C)C | 254 (≈ 1000 µM) | > 200 | 81.4 | 1.6 (≈ 6.32 µM) | > 200 | > 200 | 6.25 (≈ 24.7 µM) | 3.12 (≈ 12.3 µM) | 12.5 (≈ 49.3 µM) | 0.8 (≈ 3.16 µM) | 6.25 (≈ 24.7 µM) | 100 (≈ 395 µM) | 100 (≈ 395 µM) |  |
| COc1cccc(CN2C(=O)/C(=C(/C)O)C(=O)[C@@H]2CC(C)C)c1 | 40 (≈ 126 µM) | 200 (≈ 630 µM) | 3.2 | 100 (≈ 315 µM) | > 200 | > 200 | 25 (≈ 78.8 µM) | 12.5 (≈ 39.4 µM) | 25 (≈ 78.8 µM) | 12.5 (≈ 39.4 µM) | 25 (≈ 78.8 µM) | 100 (≈ 315 µM) | 50 (≈ 158 µM) |  |
| C/C(O)=C1\C(=O)[C@H](Cc2ccccc2)N(Cc2ccccc2)C1=O | 75.7 (≈ 236 µM) | > 200 | 6.1 | 100 (≈ 311 µM) | > 200 | > 200 | 25 (≈ 77.8 µM) | 12.5 (≈ 38.9 µM) | 25 (≈ 77.8 µM) | 12.5 (≈ 38.9 µM) | 25 (≈ 77.8 µM) | > 200 | 100 (≈ 311 µM) |  |
| CC(C)C[C@@H]1C(O)=C(C#N)C(=O)N1Cc1ccc(F)cc1 |  |  |  |  | > 200 | > 200 |  |  |  |  |  |  |  | Activity (Streptococcus pyogenes): inactive; Activity (Enterococcus faecalis): inactive; Activity (Staphylococcus aureus [2]): inactive; Activity (Staphylococcus aureus [3]): inactive; Activity (Bacillus anthracis): inactive; Activity (Cutibacterium acnes): inactive; Activity (Bacillus subtilis): inactive; Activity [4]: inactive; Activity (Streptococcus pneumoniae): inactive |
